What is called pIC50 is −log10 of the IC50, conventionally taken in molar units. As usually defined, the AC50 is the concentration at which the activity in the assay is half-maximal.

SMILES strings stand for the structures. pIC50: −log10 of the molar value. Values joined by “and” are separate entries in the source; they are usually repeats but may differ in a detail not shown here. Identical values can stand only once.

17 molecules from ChEMBL document CHEMBL1145181, “Heterocyclic and phenyl double-bond-locked combretastatin analogues possessing potent apoptosis-inducing activity in HL60 and in MDR cell lines” (J Med Chem, 2005) can be followed below.

Data set [1] relates to HL-60. Briefly: Inhibitory concentration to inhibit cell growth 50% was determined in HL60 cells. It counts as functional, cell-based. The following applies: Homo sapiens. In short, it runs like this:
(§1)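 Leukemia cells grown in RPMI 1640 with 10% FCS, penicillin, streptomycin and 2 mM L-glutamine at 37 °C, 5% CO2. Compounds from 20 mM DMSO stocks, final DMSO ≤0.5%. 2 × 10^5 cells in 1 mL were exposed to a range of concentrations for 48 h. Viable cells were counted by trypan blue on a hemocytometer and expressed as percent of control proliferation.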

Data set [2] deals with HL-60. Briefly: Concentration to induce apoptosis in 50% cells was determined in HL60 cells. It counts as functional, cell-based. The settings on record: Homo sapiens.
Data set [3] is described as follows: Percentage of apoptotis in HUT78 cells after 48 h of exposure at 2 uM concentration. It counts as functional, Homo sapiens. The settings on record: in the assay text read “at IC90 concentration” for “at 2 uM concentration”. Summed up: (§2)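 HUT78 (Fas-expressing) and HUT78B1 (nonfunctional death-domain-deleted Fas) cells were exposed to compound for 48 h. Apoptosis was scored morphologically by fluorescence microscopy after acridine orange/ethidium bromide staining, based on chromatin condensation and apoptotic bodies.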

The nature of data set [4]: Concentration required to inhibit cell growth 50% was determined in HL60R cell lines. It counts as functional, cell-based, Homo sapiens. In short, it runs like this:
as §1

A short description of data set [5]: Therapeutic index (IC90/percentage of CFUGEMM inhibition) value after 14 days for bone marrow cells treated with compound at IC90. The following applies: human, 336 h. It counts as cell-based.
For data set [6], the system named is HL-60. Put plainly: Concentration to induce apoptosis in 50% cells was determined in HL60R cell lines. The class given is functional, cell-based. The following applies: Homo sapiens.
Data set [7] deals with K562. Briefly: Concentration required to inhibit cell growth 50% was determined in K562ADR cell lines. It counts as functional, cell-based. The settings on record: Homo sapiens. In short, it runs like this:
as §1

For data set [8], the system named is HL-60. Put plainly: Percentage of apoptotis inhibition at 0.3 uM concentration was determined in HL60 cells in the presence of Z-LEHD-fmk inhibitor. The class given is functional, Homo sapiens. Set-up: scale not given: the % may be the effect or the level left. In short, it runs like this: (§3)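 HL60 cells (2 × 10^5) were pretreated for 2 h with Fas-blocking MoAb ZB4 or with caspase-9 inhibitor Z-LEHD-fmk (5 µM) before compound was added. Apoptosis was scored at 48 h by acridine orange/ethidium bromide morphology and expressed as percent inhibition.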

In data set [9] the test system is Osteoclast-like. Briefly: Percentage of CFU-GEMM inhibition after 14 days for bone marrow cells treated with compound at IC90. The class given is functional, Homo sapiens.
Data set [10] deals with HL-60. Briefly: Percentage of mitosis after 8 hr exposure of HL60 cells to the compound at 1 uM. The class given is functional, Homo sapiens. Summed up: (§4)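 HL60 cells were exposed to compound for 8 h. Mitotic cells were then counted by fluorescence microscopy after acridine orange and ethidium bromide staining.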
In data set [11] the test system is K562. Briefly: Concentration to induce apoptosis in 50% cells was determined in K562 cell lines. The class given is functional, cell-based. The following applies: Homo sapiens.
For data set [12], the system named is HL-60. Put plainly: Percentage of apoptotis inhibition at 0.3 uM concentration was determined in HL60 cells in the presence of Fas-blocking monoclonal antibody. The class given is functional, Homo sapiens. Further details: scale not given: the % may be the effect or the level left. Summed up:
as §3

The subject of data set [13] is HuT78. Briefly: Percentage of apoptotis in HUT78B1 cells after 48 h of exposure at 2 uM concentration. It counts as functional, Homo sapiens. In short, it runs like this: as §2
In data set [14] the test system is K562. Briefly: Concentration to induce apoptosis in 50% cells was determined in K562ADR cell lines. The class given is functional, cell-based. The settings on record: Homo sapiens.
The test system of data set [15] is HL-60. Briefly: Percentage of apoptotis inhibition at 2 uM concentration was determined in HL60 cells in the presence of Fas-blocking monoclonal antibody. It counts as functional, Homo sapiens. Further details: scale not given: the % may be the effect or the level left. In short, it runs like this: as §3
The subject of data set [16] is Osteoclast-like. Briefly: Percentage of CFU-GEMM inhibition value after 14 days for bone marrow cells treated with compound at IC90. It counts as functional, Homo sapiens.
A short description of data set [17]: Inhibitory concentration against HL60R cell lines. It counts as functional, cell-based, Homo sapiens. The following applies: hl-60. Summed up:
as §1

The subject of data set [18] is HuT78. Briefly: Percentage of apoptotis was determined in HUT78 cells after 48 h of exposure at 2 uM concentration. The class given is functional, Homo sapiens. In short, it runs like this:
as §2

The subject of data set [19] is HL-60. Briefly: Percentage of apoptotis inhibition at 2 uM concentration was determined in HL60 cells in the presence of Z-LEHD-fmk inhibitor. The class given is functional, Homo sapiens. Further details: scale not given: the % may be the effect or the level left. Summed up: as §3
In data set [20] the test system is K562. Briefly: Inhibitory concentration against K562ADR cell lines. It counts as functional, cell-based. The settings on record: Homo sapiens. In short, it runs like this: as §1
The subject of data set [21] is HL-60. Briefly: Percentage of mitosis after 8 hr exposure of HL60 cells at 2 uM. It counts as functional, Homo sapiens. In short, it runs like this:
as §4

The subject of data set [22] is HL-60. Put plainly: Percentage of mitosis after 8 hr exposure of HL60 cells to the compound at 2.5 nM. The class given is functional, Homo sapiens. Summed up: as §4
The test system of data set [23] is HL-60. Put plainly: Apoptotic concentration to induce apoptosis in 50% cells was determined in HL60R cell lines. The settings on record: Homo sapiens. The class given is functional, cell-based.
Data set [24] relates to HL-60. Put plainly: Percentage of apoptotis inhibition at 0.5 uM concentration was determined in HL60 cells in the presence of Z-LEHD-fmk inhibitor. The class given is functional, Homo sapiens. Set-up: scale not given: the % may be the effect or the level left. In short, it runs like this:
as §3

The subject of data set [25] is HL-60. Briefly: Percentage of apoptotis inhibition at 0.5 uM concentration was determined in HL60 cells in the presence of Fas-blocking monoclonal antibody. It counts as functional, Homo sapiens. Set-up: scale not given: the % may be the effect or the level left. Summed up: as §3

In turn, `COc1ccc([C@H]2C(S(=O)(=O)c3ccccc3)=NO[C@@H]2c2cc(OC)c(OC)c(OC)c2)cc1O` showed a pIC50 in the data set with HL-60 [1] of 4.82. Further, the AC50 with HL-60 [2] worked out at 25 µM.
With `COC1=NO[C@@H](c2ccc(OC)c(O)c2)[C@H]1c1cc(OC)c(OC)c(OC)c1`, the pIC50 in the data set on HL-60 [1] is 7.00; in data set [4] (Homo sapiens, HL60R), 6.60; in data set [4] (hl60r), 6.60; with K562 [7] it was 6.30. Also, the Activity in data set [3] was 80%; with HL-60 [8] it was 50%; in the data set with HL-60 [10], 17%; with HL-60 [12], 25%; in the data set on HuT78 [13], 60%. In data set [5], the Ratio was 2.5. Further, the AC50 in the data set on HL-60 [6] is 0.75 µM; with K562 [11], 0.4 µM; in the data set on K562 [14] it was 2 µM; in the data set with HL-60 [2] it was 0.3 µM. The CFU-GEMM with Osteoclast-like [9] is on record as 36%.
Regarding `COc1ccc(C2=NOC(c3cc(OC)c(OC)c(OC)c3)C2)cc1O` (configuration not stated), the pIC50 with HL-60 [1] is 5.82. Further, the activity in the data set with HL-60 [2] was half-maximal at 2.2 µM (AC50).
For `COc1ccc([C@H]2ON=C(S(=O)(=O)c3ccccc3)[C@@H]2c2cc(OC)c(OC)c(OC)c2)cc1O`, the pIC50 in the data set with HL-60 [1] is 6.05; in data set [17] it was 5.52 and 6.00; in the data set on K562 [20] it was 5.70. For the same molecule, the Activity in the data set with HL-60 [15] amounted to 25%; with HuT78 [18], 70%; in the data set on HL-60 [19], 71.5%; in the data set on HL-60 [21], 18%; in the data set on HuT78 [13] it was 46%. In the data set with Osteoclast-like [16], the CFU-GEMM stood at 42%. In addition, the Ratio in data set [5] stood at 2.1. In addition, the AC50 with HL-60 [6] came out at 5 µM; in the data set on K562 [11], 2 µM; in the data set with K562 [14], 8 µM; in the data set with HL-60 [2] it was 2 µM.
On to `COc1ccc([C@@H]2C(C)=NO[C@@H]2c2cc(OC)c(OC)c(OC)c2)cc1O`, for which the pIC50 in the data set with HL-60 [1] was 5.70. Further, half-maximal activity in the data set on HL-60 [2] (AC50) was put at 3.5 µM.
In the data set on HL-60 [1], `COc1ccc(-c2cc(-c3cc(OC)c(OC)c(OC)c3)no2)cc1O` showed a pIC50 of 5.52. Also, in the data set with HL-60 [2], half-maximal activity (AC50) was put at 4.5 µM.
For `COc1ccc(-c2cccnc2-c2cc(OC)c(OC)c(OC)c2)cc1O` the same measures were 6.52 and 0.6 µM.
For `COc1ccc(C2CC(c3cc(OC)c(OC)c(OC)c3)=NO2)cc1O` (configuration not stated) the same measures were 5.49 and 5.5 µM.
For `COc1ccc(-c2ccc(-c3cc(OC)c(OC)c(OC)c3)cc2)cc1O` the same measures were 4.52 and 35 µM.
In turn, `COc1ccc([C@@H]2ON=C(C)[C@@H]2c2cc(OC)c(OC)c(OC)c2)cc1O` gave a pIC50 in the data set on HL-60 [1] of 5.70. The molecule also came in with an AC50 in the data set on HL-60 [2] of 3.5 µM.
On to `COc1ccc(/C=C\c2cc(OC)c(OC)c(OC)c2)cc1O` [COMBRETASTATIN A4], for which the CFU-GEMM with Osteoclast-like [16] was found to be 37%. For the same molecule, the Ratio in data set [5] was determined as 2.4. The molecule further returned an Activity in the data set on HL-60 [22] of 88%.
`COc1ccc(-c2ncccc2-c2cc(OC)c(OC)c(OC)c2)cc1O` had a pIC50 in the data set on HL-60 [1] of 5.30. In addition, the activity in the data set with HL-60 [2] was half-maximal at 10 µM (AC50).
For `COc1ccc(-c2cc(-c3cc(OC)c(OC)c(OC)c3)on2)cc1O` the same measures were 5.52 and 4 µM.
For `COc1ccc(-c2ccccc2-c2cc(OC)c(OC)c(OC)c2)cc1O` the same measures were 4.70 and 30 µM.
For the molecule `COc1ccc(-c2cccc(-c3cc(OC)c(OC)c(OC)c3)c2)cc1O`, in the data set on HL-60 [1], the pIC50 was 4.92. Further, the AC50 with HL-60 [2] was determined as 22 µM.
Turning to `COC1=NO[C@H](c2cc(OC)c(OC)c(OC)c2)[C@@H]1c1ccc(OC)c(O)c1`, the pIC50 in the data set on HL-60 [1] is 6.60; in data set [4] (hl60r), 6.12 and 6.70; in the data set with K562 [7], 6.30. Further, the Activity turned out to be 75% in data set [3]; 91.4% in the data set with HL-60 [24]; 57% with HL-60 [25]; 15% in the data set on HL-60 [10]; 40% with HuT78 [13]. In addition, the AC50 was determined as 2 µM in the data set on HL-60 [23], 0.4 µM in the data set on K562 [11], 2 µM with K562 [14] and 0.5 µM in the data set with HL-60 [2]. Further, the CFU-GEMM with Osteoclast-like [16] stood at 34%. In addition, in data set [5], the Ratio amounted to 2.6.
In the data set on HL-60 [1], `COc1ccc(-c2cc(Cl)cnc2-c2cc(OC)c(OC)c(OC)c2)cc1O` gave a pIC50 of 6.30. In the data set with HL-60 [2], this molecule had an AC50 of 0.8 µM.
